Source: PubChem BioAssay
Shown are actives, neighbours in structure and some others; about 4.3% of the full set was active somewhere.
AHR act – activators of human aryl hydrocarbon receptor; AHR-responsive luciferase reporter cells, luminescence; activation, % at 5 µM; hit rate 2.5% among 320,000; in the data active means activation above about 47%;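 further: 0% = vehicle wells and 100% = reference agonist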
SMARCA2 act – activators of SMARCA2 function. hit rate 1% among 370,000. activation, % at 9.1 µM. MG213 cells, MMTV-luciferase reporter, dexamethasone, overnight; in the data active means activation above about 7.8%;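 further: 0% = vehicle wells and 100% = reference activator wells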
Hep lipid drop – hepatic lipid droplet formation modulation | AID 1656 | hit rate 0.4% among 240,000 | inhibition, % at 6.5 µM | AML12 mouse hepatocytes, oleate lipid droplets, BODIPY imaging;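 active means lipid droplet intensity inhibited by at least 50%, with more than 500 cells counted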
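Assay system: AML12 mouse liver cells | Compound: 6.5 µM single-point dosing | Schedule: Overnight exposure | Technique: Fluorescence imaging, 20x objective, two fields per well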
SR-BI DiI-HDL act – activators of SR-BI mediated HDL lipid uptake; CHO ldlA[mSR-BI] cells, DiI-HDL uptake fluorescence, 3 h; 100 = double the neutral-control signal; activation, % at 12.5 µM; hit rate 0.096% among 320,000; AID 504775;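 active means mean replicate activation of at least 60% and every replicate at or above 60%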;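 further: 0% = median plate neutral-control signal and 100% = twice that signal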
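Material: SR-BI-overexpressing, LDLR-lacking CHO cells | Dosing: Single compound concentration, delivered by pin transfer | Probe or stimulus: Labelled HDL, 10 µg/mL | Signal: Bottom-read cell fluorescence after medium removal, ex 550/em 595 nm | Schedule: 3 h, 37 °C | Evaluation: HDL uptake via cellular fluorescence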
Yeast superoxide – yeast age-related superoxide inhibition as caloric restriction mimetic | AID 2690 | S. cerevisiae aged cells, superoxide DHE fluorescence; active compounds read low | superoxide response (% of plate mean), % at 10 µM | hit rate 0.18% among 330,000;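 active means superoxide response under a set limit, about three screen SD below normal, cut at about 65% in these data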;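 further: yeast aged for seven days with compound at 30 °C before DHE staining; 100% = average MFI of all compound-treated wells on the plate with controls excluded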
SR-BI DiI inh – blocks mouse SR-BI lipid uptake from DiI-HDL; AID 488896; inhibition, % at 12.5 µM; hit rate 0.96% among 320,000; Q61009; ldlA[mSR-BI] CHO cells, DiI-HDL uptake fluorescence, 3 h;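 active means mean replicate inhibition of at least 70% and a set share of replicates each scoring 70 or more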;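 further: 0% = median of neutral control wells and 100% = median of positive control wells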
Target sequence (Q61009 whole entry, looked up): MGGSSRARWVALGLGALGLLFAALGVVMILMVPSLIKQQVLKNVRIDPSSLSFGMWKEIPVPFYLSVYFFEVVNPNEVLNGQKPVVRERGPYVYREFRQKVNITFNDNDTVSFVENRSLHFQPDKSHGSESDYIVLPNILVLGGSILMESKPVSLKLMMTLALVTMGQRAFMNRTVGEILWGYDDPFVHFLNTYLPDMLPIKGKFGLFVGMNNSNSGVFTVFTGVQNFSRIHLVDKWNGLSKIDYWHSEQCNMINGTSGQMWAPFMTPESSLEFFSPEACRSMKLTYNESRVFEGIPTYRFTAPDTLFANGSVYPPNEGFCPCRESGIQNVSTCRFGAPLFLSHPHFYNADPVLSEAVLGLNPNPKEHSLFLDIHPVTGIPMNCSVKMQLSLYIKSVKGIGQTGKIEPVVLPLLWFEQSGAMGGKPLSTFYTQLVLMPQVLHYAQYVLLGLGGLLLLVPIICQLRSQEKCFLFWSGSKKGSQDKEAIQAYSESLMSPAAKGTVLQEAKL
Active calls of the source: *; nt = no result shown.

SMILES	AHR act	SMARCA2 act	Hep lipid drop	SR-BI DiI-HDL act	Yeast superoxide	SR-BI DiI inh
CC(=O)Oc1c(Br)cc(N(C(C)=O)S(=O)(=O)c2ccccc2)c2ccccc12	48*	3	-10	-5	106	5
C=CCOc1ccc(/C=N/NC(=O)CC(=O)NC2CCCCC2)cc1	2	2	-4	-10	103	10
COc1ccc2oc(=O)c(/C(C)=N/Nc3ccccc3)cc2c1	61*	1	0	0	86	0
COc1ccc([N+](=O)[O-])cc1C(=O)Nc1ccc(Cc2ccncc2)cc1	72*	2	17	3	84	-3
COc1ccc(CN2CCc3ccc(NC(=O)CCc4ccccc4OC)cc3C2)c(O)c1	10	-4	-24	-72	85	72*
Cc1onc(-c2ccccc2)c1C(=O)NCCc1ccc(S(N)(=O)=O)cc1	76*	-3	-10	-13	92	13
CC1CCCN(c2cccc3c2S(=O)(=O)N([C@H](C)c2ccccc2)C[C@@H](COCc2ccccc2)O3)C1 (some centres not stated)	nt	-4	nt	nt	nt	nt
O=C(N/C(=C/c1cccnc1)C(=O)N1CCCCCC1)c1cccc(Br)c1	48*	-2	-15	7	105	-7
Cn1c(CN2CCCCC2)nc2cc([N+](=O)[O-])ccc21	67*	-2	15	1	90	-1
COC(=O)[C@]12C[C@H](CC(=O)N3CCOCC3)C(=O)N(CCC3=CCCCC3)C1=C[C@H](C1CCCC1)O[C@@H]2C	nt	-1	nt	nt	nt	nt
O=C(NN=C1CCC(=NNC(=O)c2ccccn2)CC1)c1ccccn1	nt	11*	8	10	nt	-10
O=C(O)c1c(C(=O)N2N=C3/C(=C/c4ccccc4)CCCC3C2c2ccccc2)cccc1[N+](=O)[O-] (configuration not stated)	78*	-1	9	5	103	-5
CCNc1sc(C(=O)c2cccs2)c(N)c1-c1nc2ccccc2s1	55*	-2	nt	-97	109	98*
COc1cccc(CNC(=O)[C@H]2CCCN2C(=O)[C@H]2CCCN2C(=O)c2ccc(C)c(C)c2)c1	nt	1	nt	nt	nt	nt
COc1cc2ccccc2cc1C(=O)Nc1cccnc1	77*	2	6	-54	122	54
COc1cc2c(cc1OC)CN(c1ccc3ccccc3n1)CC2	7	5	-6	-76	117	76*
COc1cc(OC)cc(C(=O)Oc2ccc(/C=N/Nc3nc4ccccc4s3)cc2OC)c1	72*	-4	-2	-47	107	47
CCn1c(=O)c2cc(C(=O)NCC(OC)OC)sc2c2ccccc21	-3	-2	-1	-25	97	25
COC(=O)C[C@@H]1CC[C@@H]2[C@H](COc3ccc(NC(=O)c4ccc(F)c(F)c4)cc3C(=O)N2C)O1	nt	-5	nt	nt	nt	nt
COc1cccc(-c2cnc3c(NC=O)cc(-c4cc(OC)c(OC)c(OC)c4)cn23)c1	nt	-1	nt	nt	nt	nt
Cc1cc(=O)[nH]c2c1c(C)nn2-c1ccccc1	62*	-4	nt	12	102	-12
Cc1nc2ccccc2n1S(=O)(=O)c1ccc(Br)cc1	1	-3	0	65*	98	-65
Cc1ccc(C2=N/C(=C\c3coc4ccccc4c3=O)C(=O)O2)cc1	nt	0	nt	nt	nt	nt
CC(=O)/C(N=Nc1cc(C)ccc1O)=C(\C)O	56*	-3	7	-29	103	30
CNC(=S)N/N=C/c1cn(CCOc2cccc(OC)c2)c2ccccc12	56*	-3	8	-80	79	80*
SMILES	AHR act	SMARCA2 act	Hep lipid drop	SR-BI DiI-HDL act	Yeast superoxide	SR-BI DiI inh
COC(=O)/C(C#N)=C/c1c(N2CCN(c3ccccc3)CC2)nc2ccccn2c1=O	3	3	15	6	96	-6
CC(=O)c1c(C)oc2c1cc(O)c1ccccc12	20	-3	-22	nt	97	nt
O=C(N/N=C/c1cc2c(cc1[N+](=O)[O-])OCO2)c1ccc2c(c1)OCO2	9	-3	1	nt	94	nt
O=[N+]([O-])c1ccc(COc2ccccc2CO)cc1	nt	4	nt	nt	nt	nt
CCOc1ccc(OCC)c(NC(=O)CN(c2ccc(C)cc2)S(=O)(=O)c2c(C)noc2C)c1	62*	-2	2	-8	100	8
O=C1c2cccc3cccc(c23)C(=O)N1c1ccncc1	14	2	6	-2	115	2
